Source: PMC10408732 (Anesthesia and Analgesia, 2023)
Where two headings read alike, the source gives them in different places.

Assays:
rat α7 nAChR [1] = molecular target: T1, rat α7 nAChR (Rattus norvegicus, UniProt Q05941); assay: Two-electrode voltage clamp at rα7 nAChRs expressed in Xenopus laevis oocytes; assay type: cell-based
mice [2] = assay: Rota-rod test; assay type: in vivo
Method in brief: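 Rota-rod, mice n = 5/condition. Test compound 30 mg/kg, single dose (tested right after) or daily for 7 days (tested day 8); vehicle controls. Falls from the rod counted over a 30 s test, every 15 min for 1 h. Mice with <3 or >6 falls in the pretest were excluded.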

human CaV2.2 channel [3] = molecular target: T2, human CaV2.2 channel (Homo sapiens, UniProt Q00975); assay: Whole-cell patch clamp recording of CaV2.2 channels expressed in HEK293T cells; assay type: cell-based
Method in brief: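 Human CaV2.2 transiently expressed in HEK293T cells; whole-cell patch clamp at room temperature 24–48 h after transfection. Bath: 10 mM BaCl2, 30 mM TEA-Cl, pH 7.35. Pipette (2–3 MΩ): K-gluconate with 5 mM EGTA, pH 7.2. Ba2+ currents evoked from −80 mV by steps to −10 or −15 mV at 0.1 Hz, in the absence and presence of test compound.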

rat α9α10 nAChR = rat α9α10 nAChR (Rattus norvegicus, UniProt P43144+Q9JLB5); assay: Two-electrode voltage clamp at rα9α10 nAChRs expressed in Xenopus laevis oocytes; assay type: cell-based; conditions: for IC50: Inhibition IC50 (μM), −80 mV
Chain of rat α9α10 nAChR (P43144 26-479): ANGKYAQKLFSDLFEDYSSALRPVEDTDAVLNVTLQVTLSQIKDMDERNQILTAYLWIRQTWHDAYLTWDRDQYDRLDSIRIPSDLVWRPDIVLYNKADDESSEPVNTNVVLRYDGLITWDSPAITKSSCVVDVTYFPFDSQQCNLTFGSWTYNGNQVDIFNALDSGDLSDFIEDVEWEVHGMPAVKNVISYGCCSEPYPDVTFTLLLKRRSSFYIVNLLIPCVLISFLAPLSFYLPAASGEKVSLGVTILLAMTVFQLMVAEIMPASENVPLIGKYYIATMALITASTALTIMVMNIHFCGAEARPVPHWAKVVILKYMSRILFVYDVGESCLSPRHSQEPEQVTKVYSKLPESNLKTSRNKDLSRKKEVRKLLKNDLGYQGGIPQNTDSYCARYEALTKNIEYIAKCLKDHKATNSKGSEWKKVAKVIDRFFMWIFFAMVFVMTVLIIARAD
Chain of rat α9α10 nAChR (Q9JLB5 25-447): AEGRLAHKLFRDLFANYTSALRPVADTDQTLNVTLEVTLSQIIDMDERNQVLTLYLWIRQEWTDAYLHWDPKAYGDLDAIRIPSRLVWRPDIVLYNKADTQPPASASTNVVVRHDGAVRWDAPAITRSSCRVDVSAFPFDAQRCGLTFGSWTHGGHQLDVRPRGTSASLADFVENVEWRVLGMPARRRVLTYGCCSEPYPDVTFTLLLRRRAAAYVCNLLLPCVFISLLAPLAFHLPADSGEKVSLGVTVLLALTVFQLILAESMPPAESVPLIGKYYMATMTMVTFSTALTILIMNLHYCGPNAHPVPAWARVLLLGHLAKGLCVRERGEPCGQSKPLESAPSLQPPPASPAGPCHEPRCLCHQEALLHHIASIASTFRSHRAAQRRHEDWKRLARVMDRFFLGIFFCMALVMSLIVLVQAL

[4] = system: oxaliplatin-induced neuropathic pain in mice; assay: Oxaliplatin-induced neuropathic pain, cold plate test; assay type: in vivo
Method in brief: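 Male CD-1 mice, n = 10/condition, given oxaliplatin 2.4 mg/kg i.p. in 5% glucose, 5 days/week for 2 weeks. On day 15: baseline cold plate, then oral test compound (1, 3, 10 or 30 mg/kg, or a two-compound combination at 30 mg/kg each) in 1% carboxymethyl cellulose. Hind-paw licking latency every 15 min for 60–75 min, 30 s cutoff; mean ± SEM; 1-way ANOVA with Bonferroni.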

human CaV2.2 channel [5] = molecular target: T2, human CaV2.2 channel; conditions: cited from earlier work
[6] = same software; cited from earlier work
rat α7 nAChR [7] = molecular target: T1, rat α7 nAChR; conditions: rα7, same conditions, cited from earlier work
[8] = system: oxaliplatin-induced neuropathic pain in mice; conditions: oxaliplatin model; cited from earlier work
mice [9] = assay: Effect on pain threshold, hot plate test; assay type: in vivo; conditions: acute or repeated (7 days) 30 mg/kg, P > .05 vs vehicle
mice [10] = assay: Effect on pain threshold, cold plate test; assay type: in vivo; conditions: acute or repeated (7 days) 30 mg/kg, P > .05 vs vehicle
[11] = acute, single dose 30 mg/kg, counted every 15 min for 1 h, P > .05 vs vehicle
[12] = read-out: inhibition of ACh-evoked currents
[13] = oxaliplatin-treated mice, 30 mg/kg oral, cold plate test

T1 sequence (Q05941 23-502): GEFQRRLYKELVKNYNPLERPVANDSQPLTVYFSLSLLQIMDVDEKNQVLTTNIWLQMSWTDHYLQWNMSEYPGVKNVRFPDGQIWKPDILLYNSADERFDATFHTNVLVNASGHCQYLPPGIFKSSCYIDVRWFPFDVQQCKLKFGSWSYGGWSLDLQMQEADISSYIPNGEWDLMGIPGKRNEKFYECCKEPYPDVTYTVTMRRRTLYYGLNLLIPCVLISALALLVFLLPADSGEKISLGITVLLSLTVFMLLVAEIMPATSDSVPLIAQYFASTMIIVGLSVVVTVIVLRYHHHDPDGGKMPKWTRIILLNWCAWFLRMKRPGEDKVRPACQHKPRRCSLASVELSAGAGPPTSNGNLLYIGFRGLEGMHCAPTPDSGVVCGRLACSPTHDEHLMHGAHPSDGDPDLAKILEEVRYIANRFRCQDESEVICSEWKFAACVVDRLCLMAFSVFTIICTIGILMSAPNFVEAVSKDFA

In the case of Cc1ccc(NC(=O)/C=C/c2cccs2)cc1 [DM497, (E)-3-(thiophen-2-yl)-N-(p-tolyl)acrylamide], the EC50 (rat α7 nAChR [1]) is reported as 86 ± 10 µM, the Emax (rat α7 nAChR [1]; read-out: maximal efficacy at rα7 nAChRs) is reported as 196% and the “potentiation of ACh-evoked currents” value (rat α7 nAChR [1]; rα7, 30 µM ACh, 100 µM compound) is reported as ~ 100%. For the same compound, the “Potentiation nH” value (rat α7 nAChR [1]; rα7, agonist ACh 30 µM) was ~2, the “endurance time (number of falls per 30 seconds)” value (mice [2]; [11]) was “did not modify the endurance time” and the “inhibitory activity at the CaV2.2 channel (in words)” value (human CaV2.2 channel [3]; CaV2.2 channel) was “minimal effect”. For the same compound, the inhibition at 300 µM (human CaV2.2 channel [3]; HEK-293T, read-out: inhibition of whole-cell Ba2+ currents, hCaV2.2, at 300 µM) was ~20%, the IC50 (rat α9α10 nAChR; rα9α10, agonist ACh 10 µM) was 340 ± 21 µM and the IC50 (rat α9α10 nAChR; rα9α10, agonist ACh 100 µM) was 369 ± 21 µM. For the same compound, the inhibition at 300 µM (rat α9α10 nAChR; [12]) was 40%, the “activity when administered alone (cold plate test)” value ([4]; mice without oxaliplatin, 10 mg/kg) was “without inducing any activity when administered alone” and the “active dose (antinociceptive activity)” value ([4]; oxaliplatin model, this work) was 10 mg/kg. The “onset of antinociceptive activity” value ([4]; oxaliplatin-treated mice, 10 mg/kg oral, cold plate test) was 30 min, the “extent of the antinociceptive effect at 30 mg/kg compared to 10 mg/kg” value [4, 13] was “without changing the extent of the antinociceptive effect” and the “onset of antinociceptive activity” value [4, 13] was 15 min. For the same compound, the “antinociceptive activity (licking latency, cold plate test)” value ([4]; oxaliplatin-treated mice, day 15, single oral 1 mg/kg) was “but not 1 or 3 mg/kg”.

In the case of Cc1ccc(NC(=O)/C=C/c2ccco2)cc1 [PAM-2, (E)-3-furan-2-yl-N-p-tolyl-acrylamide], the IC50 (human CaV2.2 channel [5]) is given as 89 µM, the LogBBB [6] is given as 0.09 and the LogP [6] is given as 2.96. For the same compound, the IC50 (rat α7 nAChR [7]; read-out: potency at rα7 nAChRs (IC50 as printed)) was 12 µM, the “maximal efficacy at rα7 nAChRs” value (rat α7 nAChR [7]) was 135% ± 4% and the “active dose (antinociceptive activity)” value [8] was 3 mg/kg.

In the case of O=C1[O][Pt]2([NH][C@@H]3CCCC[C@H]3[NH]2)[O]C1=O [Oxaliplatin, reference compound], the IC50 (rat α7 nAChR [1]; read-out: Inhibition IC50, rα7, agonist ACh 30 µM, −80 mV) is reported as 200 µM and the IC50 (rat α7 nAChR [1]; read-out: Inhibition IC50, rα7, agonist nicotine 25 µM) is reported as 200 µM.

For O=C(/C=C/c1ccco1)N1CCc2ccccc21 [DM489, (E)-3-(furan-2-yl)-1-(indolin-1-yl)prop-2-en-1-one], the LogBBB [6] is listed as 0.17 and the “active dose (antinociceptive activity)” value [8] is listed as 10 mg/kg.

With Cc1ccc(N(C)C(=O)/C=C/c2ccco2)cc1 [DM490, (E)-3-(furan-2-yl)-N-methyl-N-(p-tolyl)acrylamide] the IC50 (rat α7 nAChR [1]) was 15.1 ± 1.8 µM, the inhibition at 10 µM (rat α7 nAChR [1]; read-out: inhibition of ACh-evoked current amplitude) was ~40% and the “Inhibition nH” value (rat α7 nAChR [1]; rα7, agonist ACh 30 µM) was < 1.5. For the same compound, the “endurance time (number of falls per 30 seconds)” value (mice [2]; [11]) was “did not modify the endurance time”, the “endurance time (number of falls per 30 seconds)” value (mice [2]; repeated, 30 mg/kg daily for 7 days, day 8, P > .05 vs vehicle) was “did not modify the endurance time” and the IC50 (human CaV2.2 channel [3]) was 93 ± 16 µM. For the same compound, the “pain threshold for heat stimuli” value (mice [9]) was “did not change the pain threshold”, the IC50 (rat α9α10 nAChR; rα9α10, agonist ACh 10 µM) was 41 ± 4 µM and the IC50 (rat α9α10 nAChR; rα9α10, agonist ACh 100 µM) was 36 ± 4 µM. The inhibition at 30 µM (rat α9α10 nAChR; [12]) was ~45%, the “fold higher antagonist potency than that for DM497” value (rat α9α10 nAChR; α9α10 nAChR) was > 8 fold and the “activity on oxaliplatin-treated animals (cold plate test)” value ([4]; 30 mg/kg oral, alone) was “without inducing any activity on oxaliplatin-treated animals”. The “pain threshold for cold stimuli” value (mice [10]) was “did not change the pain threshold”.
